Compound activity from PubChem.
iPSC survival up: increases survival of single human iPS cells; hiPSC single-cell survival, ATPlite luminescence; 100% = ROCK inhibitor wells, 0% = DMSO; survival enhancement, % at 20 µM; 0.044% of 360,000 active; AID 602274; in the data active means survival enhancement above about 18%;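 further: cells exposed to compounds for 16 hours before the ATP read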
TAG inh: inhibitors of triacylglycerol accumulation. H9c2 cells, Nile Red lipid (TAG) fluorescence; cells loaded with 200 µM oleic acid. inhibition, % at 12.5 µM. 0.66% of 230,000 active. AID 651582;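 active means pattern-corrected inhibition of lipid staining of at least 50% with the nuclear-stain viability signal not falling by more than 50%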;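 further: 0% = DMSO wells and 100% = triacsin C control wells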
Rev-erbA mod: modulators of human Rev-erb alpha DNA binding | P20393 | Rev-erbα–FITC-DNA binding, fluorescence polarization, 90 min | activity, % at 10 µM | 0.79% of 370,000 active | AID 1259318;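 active means activity above about 14%, limit read from the data; passing the limit was not always enough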;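 further: 0% = DMSO wells with 35 nM protein and 100% = DMSO wells with 750 nM protein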
Target sequence (P20393 whole entry, looked up): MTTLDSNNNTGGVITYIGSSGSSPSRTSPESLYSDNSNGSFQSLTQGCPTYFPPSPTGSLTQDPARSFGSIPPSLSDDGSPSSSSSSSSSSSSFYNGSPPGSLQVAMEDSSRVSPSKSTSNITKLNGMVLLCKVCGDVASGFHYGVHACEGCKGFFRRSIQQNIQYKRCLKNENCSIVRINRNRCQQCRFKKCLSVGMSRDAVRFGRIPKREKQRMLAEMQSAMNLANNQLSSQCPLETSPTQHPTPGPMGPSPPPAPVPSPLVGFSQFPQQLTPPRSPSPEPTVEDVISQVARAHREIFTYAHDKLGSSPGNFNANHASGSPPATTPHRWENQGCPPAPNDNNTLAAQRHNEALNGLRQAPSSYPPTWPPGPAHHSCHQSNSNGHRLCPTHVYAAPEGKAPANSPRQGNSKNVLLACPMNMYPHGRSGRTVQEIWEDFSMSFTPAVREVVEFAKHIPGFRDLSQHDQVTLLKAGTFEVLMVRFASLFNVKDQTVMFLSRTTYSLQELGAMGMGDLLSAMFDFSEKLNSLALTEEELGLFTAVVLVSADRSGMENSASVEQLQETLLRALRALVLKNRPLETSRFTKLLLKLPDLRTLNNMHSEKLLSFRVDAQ
T cruzi repl: blocks replication of Trypanosoma cruzi; T. cruzi beta-gal in NIH3T3, luminescence, 90 h; inhibition, % (test concentration not listed); 1.4% of 300,000 active; AID 1885;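 active means mean inhibition across valid replicates above about 55%, limit read from the data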;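 further: signal also drops with host cell toxicity which is not excluded here; 0% = plate median of DMSO wells and 100% = zero luminescence signal; higher percent means less beta-gal luminescence so fewer parasites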
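System: NIH/3T3 fibroblasts plus reporter T. cruzi. Medium: DMEM plus 2% FBS. Probe or stimulus: 5000 reporter trypomastigotes per well. Compound: single 50 nL compound addition per well in DMSO. Incubation: co-culture of at least 90 h after 3 h attachment. Detection: GalScreen β-gal luminescence, detergent lysis, 60 min. Evaluation: parasite load inhibition, %.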
beta cell repl: induces beta-cell replication in MIN6 cells | MIN6 cells proliferation, ATPlite luminescence, 48 h; cells starved in 0.2% serum; 100% = growth in 10% serum | proliferation, % at 10 µM | 0.29% of 330,000 active | AID 2380;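 active means compounds whose signal lies at least 3.5 SD above the mean of all wells on their plate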;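 further: 0% = DMSO-treated cells in low-serum medium and 100% = 10% serum control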
PG9 binder: binds the HIV-1 gp120 antibody PG9. TR-FRET gp120-PG9 antibody binding. inhibition, % at 6.7 µM. 0.43% of 360,000 active; in the data active means inhibition above about 8.5%
* hit, by the source's call; x = no result shown. Most compounds without a hit are left out; they make up all but 2.9% or so of the library.

SMILES	iPSC survival up	TAG inh	Rev-erbA mod	T cruzi repl	beta cell repl	PG9 binder
Cc1cc2occ(CC(=O)Nc3nnc(C4CC4)s3)c2cc1C	0	-1	-7	x	-2	0
O=C(Cn1cc2c(n1)CCCCC2)NCc1ccccc1	0	2	6	-6	-1	-4
O=C(NC(=S)Nc1ccc2oc(=O)ccc2c1)c1ccccc1F	1	2	0	1	-2	0
CSc1ccc(Cl)c(C(=O)OCC(=O)Nc2ccccc2OC(F)F)c1	-2	x	2	-26	-4	1
CCSc1cnn(-c2ccccc2)c(=O)c1Cl	37*	11	6	-27	-4	-1
Cc1noc(C)c1C(=O)Nc1nc(-c2cc(F)ccc2F)cs1	1	-3	19	x	1	7
COc1ccc(-c2cc(C(=O)N3CCN(c4ncccn4)CC3)c3ccccc3n2)cc1OC	-1	-1	-2	x	-5	1
O=C(NCC(=O)N1CCCCC1)c1sc2ccccc2c1Cl	0	14	2	x	-2	2
S=C(NCc1ccc(Cl)cc1)NC1CCN(Cc2ccccc2)CC1	-2	-18	7	60*	-5	-4
CC1(C)Cc2c(C#N)c(SCCOc3ccccc3)nc(N3CCOCC3)c2CO1	-2	-17	4	69*	-5	3
CCN(CC)c1ccc(/C=C/c2ccc3ccc(OC)cc3[n+]2CC)cc1	0	x	-2	61*	-5	-34
O=C(COC(=O)c1ccc(Cl)cc1O)Nc1cccnc1Cl	0	2	3	-5	0	1
O=C1NC2(CCCCC2)C(=O)N1c1ccccc1	-2	-4	-6	-3	0	1
COc1ccc(Oc2cn[nH]c2-c2ccc(OCC(=O)NN)cc2O)cc1	0	x	7	-2	0	-2
CN(Cc1ccccc1)C(=O)CN1C(=O)NC2(CCCc3sccc32)C1=O (centres undefined)	2	23	10	x	x	-1
CCS(=O)(=O)c1ncc(Cl)c(C(=O)Nc2ccc(C)cc2)n1	1	x	-10	79*	-4	2
COc1ccccc1C(=O)CN1C(=O)NC2(CCCc3ccccc32)C1=O (centres undefined)	0	7	-7	x	-3	2
COc1cc(Cl)cc(/C=N\NC(=O)c2ccc3c(c2)OCO3)c1O	-2	144	0	x	x	-2
CC(=O)Nc1ccc(S(=O)(=O)N2CCN(Cc3ccncc3)CC2)cc1	-3	-6	-4	-4	-1	-1
CC(=O)Nc1ccc(NC(=O)c2cc([N+](=O)[O-])cc([N+](=O)[O-])c2)cc1	1	2	2	55*	-2	-3
COc1cc(/C=N/NC(=O)c2nc3ccccn3c2C)cc(OC)c1O	0	3	9	81*	0	-4
COc1ccc(CN2CCN(C(=O)c3cc(OC)c(OC)c(OC)c3)CC2)cc1OC	1	x	-3	12	1	x
Cc1c(C(=O)Nc2ccc(Cl)cc2)c2ccccn2c1C(=O)c1ccc(F)cc1	-3	18	2	4	-3	3
Cc1ccc(OC(F)F)c(NC(=O)Nc2cccc(C(F)(F)F)c2)c1	-2	x	1	55*	-7	x
C#CCOCCOCCOCCNc1nc(N2CCN(C(=O)CCCCCCCCCCNC(=O)Cn3cc(C[C@@H](C)O)nn3)CC2)nc(N2CCN(C(=O)CCCCCCCCCCNC(=O)[C@H](CCCN=C(N)N)n3cc(C[C@@H](C)CC)nn3)CC2)n1	1	-50	x	66*	-7	x
SMILES	iPSC survival up	TAG inh	Rev-erbA mod	T cruzi repl	beta cell repl	PG9 binder
CC1CCC(C(C)C)C(OC(=O)Cn2c(-c3ccc(Cl)cc3)[n+](C)c3ccccc32)C1 (centres undefined)	-1	99	-12	52	-6	0
Cc1ccc(C(C(=O)NC2CCCC2)N(C(=O)c2csnn2)C2CCCC2)o1 (centres undefined)	1	x	2	-10	0	2
CC(C)Oc1cccc(C(=O)C2CCCN(Cc3ccc(Oc4ncccn4)cc3)C2)c1 (centres undefined)	0	-3	-8	66*	0	0
CCOc1ccc(N=Nc2ccc(O)c3ncccc23)cc1	-1	x	1	65*	-5	-1
O=C(CSc1cccc2cccnc12)Nc1cccc(S(=O)(=O)N2CCOCC2)c1	0	2	-6	-13	-1	0
Cc1cc(C)c(S(=O)(=O)c2ccc(Cl)cc2C)c(Cl)n1	0	-23	-2	56*	0	-2
CN(C)CCN(C(=O)C1CCN(S(=O)(=O)c2cccs2)CC1)c1nc2ccc(F)cc2s1	0	12	-1	49	-1	1
O=C(/C=C/c1cccc([N+](=O)[O-])c1)c1ccc([N+](=O)[O-])o1	13	81	0	56*	x	0
CC(C)(C)c1ccc(NC(=O)Cn2cnc3cc([N+](=O)[O-])ccc3c2=O)cc1	1	x	0	72*	-3	1
CCOc1ccccc1N(CC(=O)Nc1ccc(OC)c(OC)c1)S(=O)(=O)c1ccccc1	0	x	-5	8	1	0
CN(C)CCCN(C(=O)COc1ccc(Cl)cc1)c1nc2c(F)cccc2s1	-1	7	2	80*	-1	-2
O=C(C1=C[C@@H](c2csc3ccccc23)C[C@@H](OCc2ccc(CO)cc2)O1)N1CCN(Cc2ccccc2)CC1	2	-4	x	68*	-8	x
CC(C)(C)n1nc2c(c1NC(=O)c1ccccc1F)CS(=O)C2 (centres undefined)	2	-7	0	-25	1	1
Cc1cc(/C=C(\C#N)C(=O)NCc2ccco2)c(C)n1-c1ccc(C(=O)O)cc1	1	3	4	-11	-2	3
O=C(c1cnn2c(C(F)(F)F)cc(-c3ccccc3)nc12)N1CCCc2ccccc21	0	x	0	-1	-4	-1
COc1cccc(N/C(SCc2cccc([N+](=O)[O-])c2)=C(/C#N)C(N)=O)c1	-1	3	-8	67*	-5	-1
Cc1nnc(NC(=O)c2ccc3c(c2)OCO3)s1	0	-6	-2	-6	-2	-4
CN(C)CCCN(C(=O)c1ccc(N2C(=O)CCC2=O)cc1)c1nc2c(F)cccc2s1	0	-2	-3	57*	-1	-3
Cc1cc(C)c(OCC(=O)Nc2nc(-c3ccccn3)cs2)c(C)c1	1	2	2	70*	-7	-2
O=C(Nc1nc(-c2ccc(S(=O)(=O)N3CCCCCC3)cc2)cs1)c1cccs1	-2	51*	9	70*	-4	0
Cc1ccc(NC(=O)CCC(=O)N/N=C/c2ccc([N+](=O)[O-])o2)cc1C	-1	-2	3	61*	-3	1
CCC(=O)N1N=C(c2cccs2)CC1c1ccc(OC)cc1 (centres undefined)	0	x	-4	3	5	-1
O=C(CSc1nnc(CNC(=O)c2c(F)cccc2F)o1)Nc1ccc2c(c1)OCCO2	0	-5	-1	0	1	-1
CC(=O)N(/N=C/c1ccc([N+](=O)[O-])o1)c1nc2ccccc2c(=O)n1-c1ccccc1	0	70	5	36	-1	-1
